The results in this text go back to ChEMBL document CHEMBL1833904, “Antiplasmodial and antiproliferative pseudoguaianolides of Athroisma proteiforme from the Madagascar Dry Forest” (J Nat Prod, 2011).

Each structure is given as a SMILES string.

One test concerns A2780. Nature of the test: Antiproliferative activity against human A2780 cells. Type of test: cell-based.
The test system of test [1] is Plasmodium falciparum. Nature of the test: Antiplasmodial activity against chloroquine-sensitive Plasmodium falciparum HB3 after 72 hrs SYBR green 1 dye based by fluorometric method. Type of test: functional, organism-based. The note with it: HB3, 72 h. In outline: (§1)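 Sorbitol-synchronised ring-stage cultures (>95% rings), final 1% hematocrit and 0.5% parasitemia, added to prewarmed wells holding sample diluted in complete medium from DMSO stock. Incubated 72 h at 37 °C under 90% N, 5% O2, 5% CO2. SYBR Green I added, 1 h at 37 °C, fluorescence ex 490/em 530 nm. Triplicate IC50s averaged (±S.E.M.); chloroquine positive control.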

The test system of test [2] is Plasmodium falciparum. Nature of the test: Antiplasmodial activity against chloroquine-resistant Plasmodium falciparum Dd2 after 72 hrs by SYBR green 1 dye based fluorometric method. It counts as functional, organism-based. The note with it: Dd2, 72 h. A digest of the protocol: as §1
In test [3] the test system is Plasmodium falciparum. Nature of the test: Resistance factor, ratio of IC50 for chloroquine-resistant Plasmodium falciparum Dd2 to IC50 for chloroquine-sensitive Plasmodium falciparum HB3. It counts as functional.

For the molecule `C=C1C(=O)O[C@@H]2[C@@H](C)[C@@H]3C=CC(=O)[C@@]3(C)[C@@H](OC(=O)/C=C(\C)CC)[C@H]1[C@H]2OC(=O)CC(C)(O)CC` (relative stereo), in the test with A2780, the concentration for half-maximal inhibition (IC50) (commonly the concentration at which inhibition is half-maximal) amounted to 1900 nM.
Consider `C=C1C(=O)O[C@@H]2[C@@H](C)[C@@H]3C=CC(=O)[C@@]3(C)[C@@H](OC(=O)/C(C)=C\C)[C@H]1[C@H]2OC(=O)CC(C)(C)O` (relative stereo), for which half-maximal inhibition with A2780 (IC50) required 570 nM.
`C=C1C(=O)O[C@@H]2[C@@H](C)[C@@H]3C=CC(=O)[C@@]3(C)[C@@H](OC(=O)/C(C)=C\C)[C@H]1[C@H]2OC(=O)CC(C)(O)CC` (relative stereo) came in with a concentration for half-maximal inhibition (IC50) in the test on A2780 of 380 nM.
As to `C=C1C(=O)O[C@H]2C[C@@H](C)[C@@H]3[C@@H](OC(=O)C(C)C)C[C@@H](OC(C)=O)[C@@]3(C)[C@@H](OC(C)=O)[C@H]12` [ATHROLIDE A], the IC50 with Plasmodium falciparum [1] turned out to be 34300 nM; in the test on Plasmodium falciparum [2], 32700 nM; with A2780, 2100 nM. Further, the “Ratio IC50” value in the test with Plasmodium falciparum [3] stood at 1.
In the case of `C=C1C(=O)O[C@H]2C[C@@H](C)[C@@H]3[C@@H](OC(=O)C(C)C)C[C@@H](OC(C)=O)[C@@]3(C)[C@H](O)[C@H]12` [ATHROLIDE B], the IC50 in the test with A2780 turned out to be 2500 nM.
`CC(=O)O[C@H]1C(=O)[C@@]2(C)[C@H]([C@H](OC(=O)c3ccccc3)[C@]3(O)C[C@H](OC(=O)[C@H](O)[C@@H](NC(=O)c4ccccc4)c4ccccc4)C(C)=C1C3(C)C)[C@]1(OC(C)=O)CO[C@@H]1C[C@@H]2O` [PACLITAXEL] showed a concentration for half-maximal inhibition (IC50) with A2780 of 17 nM.
